Hits are enriched below; roughly 2.9% of the tested compounds scored in any of these assays.
IMP-1 inh-1: IMP-1 metallo-beta-lactamase inhibitors, primary screen, biochemical, epi-absorbance readout, Pseudomonas aeruginosa enzyme. metallo-beta-lactamase IMP-1 (Pseudomonas aeruginosa). purified IMP-1, nitrocefin hydrolysis, epi-absorbance fluorescence. inhibition, % at 5.6 µM. actives 0.45% (n = 290,000). AID 1556, 2009;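 active = inhibition above the mean plus 3 SD of all compounds in the same screening run, cut at about 4.5% in these data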
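Assay system: purified IMP-1; Quantity: IMP-1 0.2 nM before substrate addition; Medium: HEPES buffer pH 7.1 with ZnSO4 and Brij 35; Incubation: 15 min enzyme–compound preincubation, then 25 min nitrocefin reaction, 25 °C; Signal: fluorescence quenching readout, ex 480/em 530 nm; Controls: DMSO with and without IMP-1; Repeats: singlicate testing.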
NALP3 yeast inh: NALP3 inflammasome inhibitors in reconstituted yeast, primary screen, luminescence, uHTS | Yeast reconstituted NLRP3/ASC/caspase-1, beta-gal luminescence, 24 h | inhibition, % at 10 µM | AID 2825, 2010 | actives 0.39% (n = 330,000);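 active = inhibition of 50% or more; inactive = inhibition below 50%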
Mot1-301 SUMO: yeast Mot1-301 growth rescue at high temperature, primary screen, SUMOylation pathway inhibitor project, S. cerevisiae, ATP luminescence, 38.5C; S. cerevisiae Mot1-301 growth rescue; percent above DMSO median, 100 means doubled; growth rescue, % at 18.8 µM; actives 1% (n = 320,000);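 active = every valid replicate shows activation above 250% relative to neutral control wells; inactive = the rest, any valid replicate at or below 250%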
VIM-2 inh: VIM-2 metallo-beta-lactamase inhibitors, primary screen, biochemical, epi-absorbance readout, Pseudomonas aeruginosa enzyme | inhibition, % at 5.6 µM | actives 0.89% (n = 290,000) | purified VIM-2, nitrocefin hydrolysis, epi-absorbance fluorescence;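 active = inhibition above the mean of all tested compounds plus 3 SD, cutoff set per screening run, cut at about 7.5% in these data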;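 also: red hydrolysis product quenches plate fluorescence so inhibitors raise well fluorescence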
PolyA inh: polyadenylation inhibitors in yeast reporter cells, primary screen, luminescence, S. cerevisiae; activity score, % at 12 µM; S. cerevisiae SKY197-pL101 polyadenylation reporter, beta-gal luminescence; efflux-impaired pdr1/pdr3 knockout yeast; score 100 = 6 SD above DMSO; actives 0.02% (n = 300,000);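 active = lowest replicate activity score at least 50, where 100 means six control SD above control mean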;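 also: yeast exposed to compound for 9 h at 30 °C; higher score means more reporter readthrough which indicates perturbed polyadenylation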
NALP1 yeast inh: NALP1 inflammasome inhibitors in reconstituted yeast, colorimetric, S. cerevisiae, triplicate retest; actives 0.61% (n = 280,000); inhibition, % at 10 µM; S. cerevisiae NALP1/ASC/caspase-1 growth, X-gal OD620, 72 h; in the data active = inhibition mostly above about 24%, no sharp cut-off; inactive = mostly below about 32%
IMP-1 inh-2: IMP-1 metallo-beta-lactamase inhibitors, confirmation, selectivity assay for selective VIM-2 inhibitor project, biochemical, epi-absorbance readout, triplicate; purified IMP-1, nitrocefin hydrolysis, epi-absorbance fluorescence; shares compounds with VIM-2 inh; 1,300 tested, under 10 active; inhibition, % at 5.6 µM; call rule not given here
VIM-2 FRET inh: VIM-2 inhibitors in FRET format, confirmation, artefact control for selective VIM-2 inhibitor project, biochemical, epi-absorbance artifact exclusion. shares compounds with VIM-2 inh. purified VIM-2, CCF2 FRET substrate hydrolysis. inhibition, % at 5.6 µM. actives 23% (n = 1,300). AID 1857, 2009;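 active = inhibition above the mean of all tested compounds plus 3 SD, cut at about 19% in these data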
TEM-1 counter: TEM-1 serine beta-lactamase inhibitors, counter-screen for VIM-2 inhibitor project, biochemical, epi-absorbance, HTS; shares compounds with VIM-2 inh; Purified TEM-1, nitrocefin hydrolysis, epi-absorbance fluorescence; inhibition, % at 5.6 µM; actives 3% (n = 1,300);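 active = inhibition above that campaign's mean inhibition plus 3 SD, cut at about 0.46% in these data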
Target sequence (P62593 whole entry, looked up): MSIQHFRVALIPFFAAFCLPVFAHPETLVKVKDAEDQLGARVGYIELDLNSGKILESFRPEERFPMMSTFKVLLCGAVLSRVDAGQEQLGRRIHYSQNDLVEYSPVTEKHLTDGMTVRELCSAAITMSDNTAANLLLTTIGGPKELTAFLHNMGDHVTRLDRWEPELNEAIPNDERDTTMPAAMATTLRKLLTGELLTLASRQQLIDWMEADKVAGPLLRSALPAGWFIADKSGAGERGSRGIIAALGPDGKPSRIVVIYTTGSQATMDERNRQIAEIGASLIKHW
VIM-2 inh conf: VIM-2 metallo-beta-lactamase inhibitors, confirmation, biochemical, epi-absorbance, hits shared with IMP-1 screen; inhibition, % at 5.6 µM; shares compounds with VIM-2 inh; purified VIM-2, nitrocefin hydrolysis; actives 96% (n = 1,300);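 active = inhibition of the VIM-2 beta-lactamase enzyme above about 11% from the earlier first-round screen, limit read from the data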
Numbers stand for hits; 0 = inactive; - = not tested or not shown.

SMILES | IMP-1 inh-1 | NALP3 yeast inh | Mot1-301 SUMO | VIM-2 inh | PolyA inh | NALP1 yeast inh | IMP-1 inh-2 | VIM-2 FRET inh | TEM-1 counter | VIM-2 inh conf
Cc1ccc(Nc2c3c(nc4ncnn24)CCC3)cc1 | 0 | 0 | 0 | 17 | 0 | 0 | 0 | 0 | 0 | 24
CCN(CC)CCCNC(=O)C1CCN(c2ncnc3c2sc2cccc(F)c23)CC1 | 0 | 0 | 0 | 27 | 0 | - | 0 | 0 | 0 | 39
COc1cc(OC)c(OC)cc1/C=N/NC(=O)CC1C(=O)NN=C1C (stereo unspecified) | 0 | 0 | 0 | 37 | 0 | 0 | 0 | 66 | 0 | 55
CC(=O)c1ccc(Nc2nc(-c3cccnc3)cs2)cc1 | 0 | 0 | 0 | 14 | 0 | 0 | 0 | 0 | 0 | 15
Cc1nnc2c3ccccc3c(-c3cccs3)nn12 | 0 | 0 | 0 | 28 | 0 | 0 | 0 | 0 | 0 | 40
O=C(O)Cn1c2c(c3ccccc31)CSc1ccc(Cl)cc1-2 | 0 | - | 0 | 15 | 0 | 0 | 0 | 0 | 0 | 20
COC(=O)c1ccccc1NC(=O)C(C)Oc1ccccc1 (stereo unspecified) | 0 | 0 | 0 | 0 | - | 0 | - | - | - | -
CCn1c(=O)c2cc(C(=O)NCCN(C)C)sc2c2ccccc21 | 0 | 0 | 0 | 13 | 0 | 0 | 0 | 0 | 0 | 20
O=C(CN1C(=O)CSc2ccc(S(=O)(=O)N3CCOCC3)cc21)NCc1ccc(Cl)cc1 | 0 | 0 | 0 | 0 | 0 | 0 | - | - | - | -
CCCCC(NC(C)=O)c1nc2ccccc2[nH]1 (stereo unspecified) | 0 | 0 | 0 | 0 | 0 | 0 | - | - | - | -
CC(=O)n1nc(-c2ccccc2)nc1NCc1ccc(F)cc1 | 0 | 0 | 0 | 0 | 0 | 0 | - | - | - | -
CC(=O)Nc1cccc(-c2nnc(SCC(=O)n3c4c(c5ccccc53)CCCC4)n2C)c1 | 0 | 0 | 0 | 15 | 0 | 0 | 0 | 0 | 0 | 0
CCN(CC)C(=O)CSc1nc2ccc(NC(=O)CSc3nccn3C)cc2s1 | 0 | 0 | 0 | 21 | 0 | 0 | 0 | 52 | 0 | 36
CC(c1ccccc1)n1c(Cn2ncc3ccccc3c2=O)n[nH]c1=S (stereo unspecified) | 0 | 0 | 0 | 0 | 0 | 0 | - | - | - | -
O=C(Cn1cncn1)N/N=C/c1ccccc1O | 0 | 0 | 0 | 0 | 0 | - | - | - | - | -
COCCCNC(=O)COc1ccc(S(=O)(=O)Nc2ccccc2)cc1 | 0 | 0 | 0 | 0 | 0 | 0 | - | - | - | -
O=C(CSCc1cc(=O)n2nc(C3CC3)sc2n1)Nc1ccccc1Cl | 0 | 0 | 0 | 0 | 0 | 0 | - | - | - | -
Cc1nc(Nc2ccncc2)c2oc3ccccc3c2n1 | 0 | 0 | 0 | 45 | 0 | 0 | 0 | 0 | 0 | 57
COc1ccc(-c2cc(=O)[nH]c(N3CCN(Cc4ccccc4)CC3)n2)cc1 | 0 | 0 | 0 | 0 | 0 | 0 | - | - | - | -
CC(=O)Nc1ccc(Nc2nc(C)nc3c2oc2ccccc23)cc1 | 0 | 0 | 0 | 18 | 0 | 0 | 0 | 0 | 0 | 29
Cc1ccc(CCNC(=O)Cn2ncc3c([nH]c4ccccc43)c2=O)cc1 | 0 | 0 | 0 | 0 | 0 | 0 | - | - | - | -
CCc1nc(Nc2ccncc2)c2oc3ccccc3c2n1 | 0 | 0 | 0 | 44 | 0 | 0 | 0 | 0 | 0 | 54
CCS(=O)(=O)N1Cc2ccccc2CC1C(=O)NCCc1c[nH]c2ccccc12 (stereo unspecified) | 0 | 0 | 0 | 0 | 0 | 0 | - | - | - | -
N#CCC(=O)N/N=C\c1cc(Br)ccc1OC/C=C/c1ccccc1 | 0 | 0 | 0 | 0 | - | 0 | - | - | - | -
Cc1ccc(C23CC4CC(CC(C(=O)NC(C(=O)O)C(C)C)(C4)C2)C3)cc1 (stereo unspecified) | 0 | 0 | 0 | 0 | 0 | 0 | - | - | - | -
SMILES | IMP-1 inh-1 | NALP3 yeast inh | Mot1-301 SUMO | VIM-2 inh | PolyA inh | NALP1 yeast inh | IMP-1 inh-2 | VIM-2 FRET inh | TEM-1 counter | VIM-2 inh conf
O=C(O)C1C2C=CC(C2)C1C(=O)NCc1ccc2c(c1)OCO2 (stereo unspecified) | 0 | 0 | 0 | 0 | 0 | 0 | - | - | - | -
CCOC(=O)c1sc2nc(C)nc(NC3CCC(O)CC3)c2c1C (stereo unspecified) | 0 | 0 | 0 | 23 | 0 | 0 | 0 | 0 | 0 | 32
CCOC(=O)N1CCN(C(=O)COc2ccc(S(=O)(=O)NCC(C)C)cc2C)CC1 | 0 | 0 | 0 | 0 | 0 | 0 | - | - | - | -
COc1ccc(OC)c2[nH]c(=O)c(CCNC(=O)c3ccc(S(=O)(=O)N4CCCC4)cc3)cc12 | 0 | 0 | 0 | 0 | 0 | 0 | - | - | - | -
COc1ccc(N(CC(=O)O)S(=O)(=O)c2c(C)n[nH]c2C)cc1 | 0 | 0 | 0 | 0 | 0 | 0 | - | - | - | -
COc1ccc(/C=N/OCc2ccc(Br)cc2)c(OC)c1 | 0 | 0 | 0 | 0 | 0 | 0 | - | - | - | -
CCOC(=O)c1cnc2c(cnn2C)c1NCCCn1ccnc1 | 0 | 0 | 0 | 75 | 0 | 0 | 0 | 0 | 0 | 81
O=C(O)c1[nH]c2ccc(Cl)cc2c1CCN1C(=O)c2ccccc2C1=O | 0 | 0 | 0 | 65 | 0 | 0 | 0 | 79 | 0 | 74
Cc1cc(OCC(=O)NC2CCN(Cc3ccccc3)CC2)c2c(C)c(C)c(=O)oc2c1 | 0 | 0 | 0 | 34 | 0 | 0 | 0 | 0 | 0 | 48
COCCNC(=O)CN(Cc1ccccc1)S(=O)(=O)c1ccc2nc(C)sc2c1 | 0 | 0 | 0 | 0 | 0 | 0 | - | - | - | -
Oc1cccc(/C=N/Nc2nn3cnnc3c3ccccc23)c1 | 0 | 0 | 0 | 16 | 0 | 0 | 0 | 0 | 0 | 37
O=C(NNc1ccc([N+](=O)[O-])cc1)Nc1ccccc1 | 0 | 0 | 0 | 0 | 0 | 0 | - | - | - | -
CN(C(=O)c1ccc2c(=O)n3c(nc2c1)CCCCC3)c1cccc(Cl)c1 | 0 | 0 | 0 | 0 | 0 | 0 | - | - | - | -
CCCNc1c(NS(=O)(=O)c2ccc(OC)c(OC)c2)c(=O)oc2ccccc12 | 0 | 0 | - | 0 | 0 | 0 | - | - | - | -
CC(C)(C)c1ccc(COc2ccsc2C(=O)O)cc1 | 0 | 0 | 0 | 20 | 0 | 0 | 0 | 48 | 0 | 29
Cc1cc(OCC(=O)NCc2cccnc2)c2c(C)c(C)c(=O)oc2c1 | 0 | 0 | 0 | 22 | 0 | 0 | 0 | 0 | 0 | 31

Screens (PubChem BioAssay)
